In ChEMBL document CHEMBL5244266, “Nitrogen-containing naringenin derivatives for reversing multidrug resistance in cancer” (Bioorg Med Chem, 2020):

How the values were obtained:
[1] = test system: L5178Y; experiment: Cytotoxicity against parental mouse L5178Y cells assessed as inhibition of cell growth incubated for 24 hrs by MTT assay; assay type: functional, cell-based
Procedure, shortened: (§1)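 L5178Y parental and human ABCB1 retrovirus-transfected lines were grown in McCoy's 5A with 10% heat-inactivated horse serum, and the MDR line was kept under colchicine 60 ng/mL. Cells were seeded at 1×10^4/well and given 2-fold dilutions from 100 μM maximum, in duplicate, for 24 h. MTT was added for 4 h, then SDS/HCl overnight at 37 °C, with OD read at 550 nm (ref 630 nm). Growth inhibition was computed against cell and medium controls, and IC50 came from curve fitting (mean ± SD).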

[2] = test system: L5178Y; experiment: Cytotoxicity against multi-drug resistant mouse L5178Y cells transfected with ABCB1 gene assessed as inhibition of cell growth incubated for 24 hrs by MTT assay; assay type: functional, cell-based; procedure, shortened: as §1
[3] = test system: L5178Y; experiment: (§2) Modulation of P-glycoprotein mediated Rhodamine-123 efflux in multi-drug resistant mouse L5178Y cells tranfected with ABCB1 gene assessed as fluorescence activity ratio at 2 uM preincubated for 10 mins followed by rhodamine-123 addition and measured after 20 mins by flow cytometric analysis (reference value: 1.01); assay type: cell-based; settings: filed as modulator, time 30.0 min
Procedure, shortened: (§3)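 Cells were held in serum-free McCoy's 5A with compound at 2.0 or 20 μM, verapamil 20 μM as positive control and DMSO 2% as solvent control, for 10 min at room temperature. R123 was then added (5.2 μM final) for 20 min at 37 °C, followed by two washes into PBS and flow cytometry (FL-1 mean fluorescence). FAR = (MDR treated/untreated FL-1) divided by (PAR treated/untreated FL-1).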

[4] = test system: L5178Y; experiment: Synergistic cytotoxicity against multi-drug resistant mouse L5178Y cells transfected with ABCB1 gene assessed as combination index measured after 48 hrs in the presence of doxorubicin by MTT assay; assay type: functional
Procedure, shortened: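 This was a fixed-ratio checkerboard in L5178Y-MDR cells, with doxorubicin diluted from 14.7 to 0.1 μM against serial dilutions of the modulator. Cells were seeded at 2×10^5/mL, incubated 48 h, and read by MTT. Each curve was fitted linearly to the Chou–Talalay median-effect equation, keeping only fits with r > 0.90. CI at 50% inhibition is given as the mean ± SD of three CI values from different drug ratios.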

[5] = test system: L5178Y; experiment: as §2, with “ratio by measuring fold change” for “ratio”, “relative to verapamil” for “(reference value: 1.01)”; assay type: cell-based; settings: filed as modulator, time 30.0 min; procedure, shortened: as §3
[6] = test system: L5178Y; experiment: as §2, with “ratio by measuring fold change” for “ratio”, “at 20” for “at 2”, “analysis relative to verapamil” for “analysis (reference value: 1.01)”; assay type: cell-based; settings: filed as modulator, time 30.0 min; procedure, shortened: as §3

| SMILES | IC50 [1] [µM] | IC50 [2] [µM] | Ratio [3] | CI [4] | fold change (FC) [5] | fold change (FC) [6] |
| --- | --- | --- | --- | --- | --- | --- |
| Cn1cccc1/C=N/N=C1\C[C@@H](c2ccc(O)cc2)Oc2cc(O)cc(O)c21 | ≥ 11.3 | ≥ 11.3 | 0.64 |  |  |  |
| O=C(Cc1c[nH]c2ccccc12)N/N=C1\C[C@@H](c2ccc(O)cc2)Oc2cc(O)cc(O)c21 | ≥ 11.3 | ≥ 11.3 | 1 |  |  |  |
| COc1cc(O)c2c(c1)O[C@H](c1ccc(O)cc1)C/C2=N\N | ≥ 11.3 | ≥ 11.3 | 1.26 |  |  |  |
| COc1ccc([C@@H]2C/C(=N\Nc3ccc(Br)cn3)c3c(O)cc(OC)cc3O2)cc1 | 8 | 10.7 | 10.7 |  |  |  |
| COc1ccc([C@@H]2C/C(=N\NC(=O)OCc3ccccc3)c3c(O)cc(OC)cc3O2)cc1 | > 100 | 7.2 | 0.94 | 0.445 |  |  |
| COc1ccc([C@@H]2C/C(=N\N)c3c(O)cc(OC)cc3O2)cc1 | ≥ 11.3 | ≥ 11.3 | 0.85 |  |  |  |
| COc1cc(O)c2c(c1)O[C@H](c1ccc(O)cc1)CC2=O [SAKURANETIN] | ≥ 11.3 | ≥ 11.3 | 1.06 |  |  |  |
| COc1ccc([C@@H]2C/C(=N\NC(=O)c3ccco3)c3c(O)cc(OC)cc3O2)cc1 | 2.7 | 3.4 | 2.24 |  |  |  |
| COc1cc(O)c2c(c1)O[C@H](c1ccc(O)cc1)C/C2=N\Nc1ccc(Br)cn1 | 4.3 | 12.7 | 2.1 |  |  |  |
| COc1cc(O)c2c(c1)O[C@H](c1ccc(OCC(O)CNC3CCN(Cc4ccccc4)CC3)cc1)CC2=O (stereo partly drawn) | ≥ 11.3 | ≥ 11.3 | 18.7 | 0.108 | 2 | 6 |
| Oc1ccc([C@@H]2C/C(=N\N=C\c3c[nH]c4ccccc34)c3c(O)cc(O)cc3O2)cc1 | ≥ 11.3 | ≥ 11.3 | 0.95 |  |  |  |
| O=C(N/N=C1\C[C@@H](c2ccc(O)cc2)Oc2cc(O)cc(O)c21)c1ccco1 (stereo in doubt) | ≥ 11.3 | ≥ 11.3 | 0.86 |  |  |  |
| COc1ccc([C@@H]2CC(=O)c3c(O)cc(OC)cc3O2)cc1 | ≥ 11.3 | ≥ 11.3 | 1.03 |  |  |  |
| COc1cc(O)c2c(c1)O[C@H](c1ccc(OCC(O)CCl)cc1)CC2=O (stereo partly drawn) | ≥ 11.3 | ≥ 11.3 | 1.33 |  |  |  |
| COC(=O)C1CCN(CC(O)COc2ccc([C@@H]3CC(=O)c4c(O)cc(OC)cc4O3)cc2)CC1 (stereo partly drawn) | ≥ 11.3 | ≥ 11.3 | 8.01 |  |  |  |
| COc1ccc([C@@H]2C/C(=N\NC(=O)Cc3c[nH]c4ccccc34)c3c(O)cc(OC)cc3O2)cc1 | 8.6 | 7.5 | 2.47 |  |  |  |
| COc1cc(O)c2c(c1)O[C@H](c1ccc(O)cc1)C/C2=N\Nc1ccccc1 | ≥ 11.3 | ≥ 11.3 | 1.16 |  |  |  |
| O=C(N/N=C1\C[C@@H](c2ccc(O)cc2)Oc2cc(O)cc(O)c21)OCc1ccccc1 | ≥ 11.3 | ≥ 11.3 | 0.76 |  |  |  |
| COc1cc(O)c2c(c1)O[C@H](c1ccc(OCC(O)CN3CCCCC3)cc1)CC2=O (stereo partly drawn) | 9.3 | 17.4 | 3.08 |  |  |  |
| COc1cc(O)c2c(c1)O[C@H](c1ccc(O)cc1)C/C2=N\NC(=O)c1ccc(C(F)(F)F)cc1 | ≥ 11.3 | ≥ 11.3 | 0.83 |  |  |  |

| SMILES | IC50 [1] [µM] | IC50 [2] [µM] | Ratio [3] | CI [4] | fold change (FC) [5] | fold change (FC) [6] |
| --- | --- | --- | --- | --- | --- | --- |
| O=C1C[C@@H](c2ccc(O)cc2)Oc2cc(O)cc(O)c21 [NARINGENIN] | ≥ 11.3 | ≥ 11.3 | 0.72 |  |  |  |
| COc1cc(O)c2c(c1)O[C@H](c1ccc(O)cc1)C/C2=N\NC(=O)c1ccc(N)cc1 | ≥ 11.3 | ≥ 11.3 | 0.96 |  |  |  |
| COc1cc(O)c2c(c1)O[C@H](c1ccc(O)cc1)C/C2=N\NC(=O)Cc1c[nH]c2ccccc12 | ≥ 11.3 | ≥ 11.3 | 1.12 |  |  |  |
| Oc1ccc([C@@H]2C/C(=N\Nc3ccc(Br)cn3)c3c(O)cc(O)cc3O2)cc1 | ≥ 11.3 | ≥ 11.3 | 1.08 |  |  |  |
| Oc1ccc([C@@H]2C/C(=N\Nc3cnccn3)c3c(O)cc(O)cc3O2)cc1 | ≥ 11.3 | ≥ 11.3 | 1.65 |  |  |  |
| COc1cc(O)c2c(c1)O[C@H](c1ccc(OCC(O)Cc3c[nH]c4ccccc34)cc1)CC2=O (stereo partly drawn) | ≥ 11.3 | ≥ 11.3 | 0.86 |  |  |  |
| COc1cc(O)c2c(c1)O[C@H](c1ccc(O)cc1)C/C2=N\NC(=O)c1cccs1 | 9.4 | 12 | 1.39 |  |  |  |
| COc1ccc([C@@H]2C/C(=N\Nc3ccccc3)c3c(O)cc(OC)cc3O2)cc1 | ≥ 11.3 | ≥ 11.3 | 1.8 |  |  |  |
| COc1cc(O)c2c(c1)O[C@H](c1ccc(O)cc1)C/C2=N\NC(=O)c1ccco1 | ≥ 11.3 | ≥ 11.3 | 1.28 |  |  |  |
| CCN(CC)CC(O)COc1ccc([C@@H]2CC(=O)c3c(O)cc(OC)cc3O2)cc1 (stereo partly drawn) | ≥ 11.3 | ≥ 11.3 | 4.06 |  |  |  |
| COc1cc(O)c2c(c1)O[C@H](c1ccc(O)cc1)C/C2=N\NC(=O)OCc1ccccc1 | ≥ 11.3 | ≥ 11.3 | 4.14 | 0.638 |  | 7 |
| O=C(N/N=C1\C[C@@H](c2ccc(O)cc2)Oc2cc(O)cc(O)c21)c1cccs1 (stereo in doubt) | ≥ 11.3 | ≥ 11.3 | 0.92 |  |  |  |
| COc1ccc([C@@H]2C/C(=N\NC(=O)c3ccc(N)cc3)c3c(O)cc(OC)cc3O2)cc1 | 3.9 | 1.3 | 1.32 |  |  |  |
| COc1cc(O)c2c(c1)O[C@H](c1ccc(OCC3CO3)cc1)CC2=O (stereo partly drawn) | ≥ 11.3 | ≥ 11.3 | 1.17 |  |  |  |
| CN(C)C(=S)N/N=C1\C[C@@H](c2ccc(O)cc2)Oc2cc(O)cc(O)c21 | ≥ 11.3 | ≥ 11.3 | 2.17 |  |  |  |
| N/N=C1\C[C@@H](c2ccc(O)cc2)Oc2cc(O)cc(O)c21 | ≥ 11.3 | ≥ 11.3 | 0.72 |  |  |  |
| COc1cccc(/C=N/N=C2\C[C@@H](c3ccc(O)cc3)Oc3cc(OC)cc(O)c32)c1 | ≥ 11.3 | ≥ 11.3 | 0.78 |  |  |  |
| COc1cc(O)c2c(c1)O[C@H](c1ccc(OCC(O)CSc3ccccc3)cc1)CC2=O (stereo partly drawn) | ≥ 11.3 | ≥ 11.3 | 0.92 |  |  |  |
| Oc1ccc([C@@H]2C/C(=N\Nc3ccccc3)c3c(O)cc(O)cc3O2)cc1 | ≥ 11.3 | ≥ 11.3 | 1.16 |  |  |  |
